Assay outcomes as filed in PubChem BioAssay.
UBC13 inh: UBC13 polyubiquitin chain formation inhibitors, primary screen, biochemical, TR-FRET, uHTS; inhibition, % at 20 µM; Ubiquitin-conjugating enzyme E2 N (Homo sapiens), P61088; AID 485273, 2010; 0.47% of 330,000 active; in the data active means inhibition above about 45%, passing the limit was not always enough; inconclusive means no clear call, values can overlap the other calls
Target sequence (P61088 whole entry, looked up): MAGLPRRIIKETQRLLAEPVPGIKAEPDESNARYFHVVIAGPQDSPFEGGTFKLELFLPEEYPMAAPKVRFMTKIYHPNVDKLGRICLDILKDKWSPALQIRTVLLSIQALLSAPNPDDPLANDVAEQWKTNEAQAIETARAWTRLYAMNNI
PREPL inh: PREPL enzyme inhibitors, primary screen, biochemical, fluorescence polarization; Prolyl endopeptidase-like (Homo sapiens), Q4J6C6; recombinant PREPL, fluorescence polarization activity-based probe; inhibition, % at 5.96 µM; 0.68% of 320,000 active; in the data active means inhibition above about 43%
Rin1-Abl PPI inh: inhibitors of Rin1-Abl protein binding, primary screen, biochemical, TR-FRET | Tyrosine-protein kinase ABL1 (Homo sapiens) + Ras and Rab interactor 1 (Homo sapiens), … | inhibition, % at 7.35 µM | 0.4% of 360,000 active | AID 588664, 2011; in the data active means inhibition above about 5%, passing the limit was not always enough
RBBP9 inh: human RBBP9 inhibitors, primary screen, biochemical, fluorescence polarization, FP-Rh probe, HTS; inhibition, % at 7.94 µM; AID 1515, 2009; recombinant RBBP9; 0.2% of 220,000 active;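 active means inhibition above the campaign mean of all tested compounds plus 3 SD, cut at about 14% in these data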
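Test system – recombinant human RBBP9 · Input – RBBP9 2.5 µM in dispensing solution, pre-mixing · Medium – Tris buffer pH 8.0, NaCl, Pluronic · Schedule – preincubation 30 min plus labeling 45 min at 25 °C · Measured by – fluorescence polarization · Measure – % inhibition · Controls – DMSO and no-protein wells · Replicates – one well per compound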
ALR inh: inhibitors of human ALR sulfhydryl oxidase, primary screen, biochemical, H2O2 detection, HRP-luminol luminescence, single point; purified ALR, DTT oxidation; AID 485317, 2010; 3.8% of 290,000 active; FAD-linked sulfhydryl oxidase ALR (Homo sapiens), P55789; inhibition, % (concentration not given with the values);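 active means mean replicate inhibition above about 79%, with every replicate also reaching it, limit read from the data; inconclusive means only one of the two criteria met; inactive means mean below limit and not every replicate reaching it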
Target sequence (P55789 whole entry, looked up): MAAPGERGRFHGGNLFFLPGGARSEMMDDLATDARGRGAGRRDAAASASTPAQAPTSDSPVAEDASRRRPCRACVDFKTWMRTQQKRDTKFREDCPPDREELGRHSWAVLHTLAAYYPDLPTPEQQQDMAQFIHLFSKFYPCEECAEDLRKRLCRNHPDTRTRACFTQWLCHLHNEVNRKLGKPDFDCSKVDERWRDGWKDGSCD
UBC9 SUMO inh: inhibitors of in vitro SUMOylation cascade, primary screen, biochemical, HTRF, uHTS; 0.36% of 290,000 active; inhibition, % at 35 µM; SUMO-conjugating enzyme UBC9 (Homo sapiens), P63279; HTRF SUMOylation assay, SAE1/SAE2 + UBC9; AID 2006, 2009; in the data active means inhibition above about 50%, passing the limit was not always enough; inconclusive means no clear call, values can overlap the other calls
Target sequence (P63279 whole entry, looked up): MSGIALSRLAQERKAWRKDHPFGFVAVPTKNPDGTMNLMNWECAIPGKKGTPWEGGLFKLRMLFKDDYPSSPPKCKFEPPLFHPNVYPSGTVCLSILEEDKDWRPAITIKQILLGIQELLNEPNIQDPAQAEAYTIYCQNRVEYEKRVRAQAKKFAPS
Rin1 Abl conf: Rin1-Abl binding inhibitor retest, confirmation, biochemical, TR-FRET; shares compounds with Rin1-Abl PPI inh; purified proteins; inhibition, % at 7.35 µM; 49% of 1,300 active
GFP quench: GFP fluorescence inhibitors and quenchers, artefact control for Rin1-Abl interaction inhibitor project, biochemical. shares compounds with Rin1-Abl PPI inh. inhibitors/quenchers counterscreen. AID 602125, 2011. 8.5% of 1,300 active. inhibition, % at 6.75 µM;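 further: ABL1-eGFP fusion protein alone without its partner RIN1-SBP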
GFP quench DR: GFP fluorescence inhibitors and quenchers, dose response, artefact control for Rin1-Abl interaction inhibitor project, biochemical. 230 tested, under 10 active. shares compounds with Rin1-Abl PPI inh. AID 602182, 2012. IC50, µM. GFP fluorescence interference/quenching counterscreen; call rule not given here;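 further: ABL1-eGFP fusion protein alone without its RIN1 binding partner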
A number is an active result; 0 = inactive; ? = inconclusive; - = no result given. Most compounds without a hit are left out; they make up all but 4.3% or so of the library. Unless noted, no stated cut-off is given here; in the data, active means inhibition above about 6.5%; inactive means the rest.

SMILES	UBC13 inh	PREPL inh	Rin1-Abl PPI inh	RBBP9 inh	ALR inh	UBC9 SUMO inh	Rin1 Abl conf	GFP quench	others
CCOc1ccsc1C(=O)OC	0	0	0	0	0	0	-	-
Cc1cccc(N(Cc2ccccc2)C(=O)c2ccc(S(C)(=O)=O)cc2)c1	0	0	8.3	-	0	0	0	0
Cc1ccc(S(=O)(=O)Nc2cccc3c2O[C@H](CN(C)Cc2ccc(-c4ccccc4)cc2)[C@@H](C)CN([C@H](C)CO)C3=O)cc1	0	0	10	-	-	-	9.7	0
COc1ccc(CCN2CC(C(=O)NCc3nc4ccccc4n3C)CCC2=O)cc1 (centres undefined)	0	0	0	-	0	0	-	-
CN(CC(=O)Nc1ccc(F)cc1)C(=O)CN1C(=O)c2cccc([N+](=O)[O-])c2C1=O	0	0	0	-	0	-	-	-
COC(=O)Nc1ccc(S(=O)(=O)Nc2ccc(C)cc2)cc1	-	-	-	0	-	0	-	-
CC(=O)Oc1ccc(NC(=O)Cc2ccccc2)cc1	0	0	0	0	0	0	-	-
CC1(C)Cc2c(sc3nc4n(-c5ccccc5)cnn4c(=O)c23)CO1	0	0	0	0	0	0	-	-
COc1ccc(N2CCN(C(=O)CSc3nnc(-c4cccnc4)n3-c3ccccc3)CC2)cc1	0	0	8.1	0	94	0	0	0
C[C@H](CO)N1C[C@H](C)[C@@H](CN(C)Cc2ccc(-c3ccccc3)cc2)Oc2c(NS(=O)(=O)c3cn(C)cn3)cccc2C1=O	0	0	36	-	0	-	29	0
Cc1cc(=O)oc2c(C)c(OCC(=O)N3CCN(C(=O)C4COc5ccccc5O4)CC3)ccc12 (centres undefined)	0	0	10.0	-	0	0	0	0
CC1(C2CC2)NC(=O)N(CC(=O)N2CCN(c3cccc(C(F)(F)F)c3)CC2)C1=O (centres undefined)	0	0	8.6	-	0	-	0	0
O=C(O)C(Cc1c[nH]c2ccccc12)N1C(=O)C2C3c4ccccc4C(c4ccccc43)C2C1=O (centres undefined)	0	0	0	0	0	0	-	-
COC(=O)c1c(C)nc(C)c2c(=O)oc3ccccc3c12	0	0	15	0	0	0	38	0	GFP quench DR=0
CC1(C)CC(=O)c2cn3c(nc2C1)nc1ccccc13	0	0	7.8	0	0	0	10	0
Oc1ccc(/C=N/N=C(c2ccccc2)c2ccccc2)c(O)c1O	-	0	21	0	98	0	41	16
CCCSc1nnc(CSc2nc(C)cc(C)n2)n1C	0	0	20	0	0	0	15	0
CCCCCCCCNC(=O)c1cnsn1	0	0	0	0	0	0	-	-
CC(=O)c1sc(NC(=O)c2ccc(Br)o2)nc1C	0	0	12	-	0	0	0	0
Cc1ccc(C(C)C)c(OCC(=O)N2CCN(c3ncccn3)CC2)c1	0	0	0	-	-	-	-	-
CC(NC(=O)c1cc2c(=O)n(C)c3ccccc3c2n1C)c1ccc2c(c1)OCCO2 (centres undefined)	0	0	7.6	0	0	-	11	0
O=C(NN1C(=O)c2ccc(-c3ccc4c(c3)C(=O)N(NC(=O)c3cccnc3)C4=O)cc2C1=O)c1cccnc1	0	0	0	0	0	0	-	-
CC(=O)c1cccc(OCc2cc(C(=O)N3CCC(N4CCCCC4)CC3)no2)c1	0	0	9.9	-	0	-	0	0
CC1CC(=O)c2cn3c(nc2C1)nc1ccccc13 (centres undefined)	0	0	0	0	0	0	-	-
CCOc1ccc(/C=N/Nc2cc(N3CCOCC3)ncn2)c(O)c1	-	-	8.3	-	-	-	0	0
SMILES	UBC13 inh	PREPL inh	Rin1-Abl PPI inh	RBBP9 inh	ALR inh	UBC9 SUMO inh	Rin1 Abl conf	GFP quench	others
COc1ccc(S(=O)(=O)N2CCOC2CNC(=O)C(=O)NCCCN2CCOCC2)cc1C (centres undefined)	0	0	0	-	0	0	-	-
Cc1ccc(NC2C(=O)NC(=O)NC2=O)cc1	-	-	17	-	-	-	16	0
Cc1nc(SCC(=O)N2CC(C)OC(C)C2)nc(C)c1C (centres undefined)	0	0	8.3	0	0	0	9.5	0
Cc1cc(C)c(O)c(N)c1	-	-	-	0	-	0	-	-
OCCNc1ncnc2c1ncn2[C@H]1CN(Cc2ccc(Cl)cc2)C[C@@H](CO)O1	-	-	7.2	-	-	-	0	0
CN1C(=O)C(Cl)(Cl)C(=O)c2ccccc21	-	-	18	0	-	0	11	0
COc1ccc(CN(C)CCCn2ccc(NC(=O)OCc3ccccc3)nc2=O)cc1OC	-	-	15	-	-	-	22	0	GFP quench DR=0
Cc1ccc(C)c(N2CCN(c3ccc4cc(S(=O)(=O)N5CCCCC5)ccc4n3)CC2)c1	?	0	0	-	0	0	-	-
CN(C)CCn1c(NCc2ccc3c(c2)OCO3)nc2ccccc21	0	-	0	-	0	0	-	-
CCOc1ccc(CN(C(=O)c2cccs2)C2CCS(=O)(=O)C2)cc1 (centres undefined)	0	0	0	-	0	0	-	-
NC(=O)c1cc(-c2ccccc2)nc(Oc2ccccc2)n1	0	0	10	0	0	0	0	0
COc1ccc2c(c1OC)OCC2C (centres undefined)	-	-	0	-	-	-	-	-
CN(CC(=O)Nc1ccccc1Br)C(=O)CNC(=O)c1ccc(Oc2ccccc2)cc1	0	0	7.6	-	0	0	0	0
O=c1cc(CO)oc(C(Nc2ccccn2)c2ccsc2)c1O (centres undefined)	0	0	-	0	0	0	-	-
COc1ccc(C(=O)NC(C)c2cccnc2)cc1S(=O)(=O)N(C)Cc1ccccc1 (centres undefined)	0	0	0	-	0	-	-	-
O=C(O)c1ccc(CSc2nnc(-c3cccnc3)n2-c2ccc(Br)cc2)cc1	0	0	21	0	0	0	33	0	GFP quench DR=0
CCCCCc1cc(=O)oc2c(C(CCN3CCCCC3)c3ccc4c(c3)OCO4)c(OC)cc(OC)c12 (centres undefined)	0	0	0	-	0	0	-	-
O=c1cc(O)c2ccc(O)cc2o1	0	0	0	0	0	0	-	-
